In ChEMBL document CHEMBL4428030, “Design and Synthesis of Structure-Simplified Derivatives of Gonytolide for the Promotion of Innate Immune Responses” (J Nat Prod, 2016):
Calls of active or inactive are those of the source. The calls are words filed in the database; no cut-off is given here.

Key:
HUVEC = assay: Stimulation of innate immune response in HUVEC assessed as increase in TNFalpha-stimulated IL-8 production at 10 ug/ml preincubated for 3 hrs followed by TNFalpha stimulation measured after 12 hrs by ELISA; format: functional, cell-based; settings: Homo sapiens
Procedure, shortened: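 HUVECs grown in EGM-2 at 37 °C, 5% CO2. Cells preincubated ±compound for 3 h, then given 11 μL of 10 ng/mL hTNF-α (stock added to 100 μL well). Supernatants collected after a further 12 h for ELISA.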

Drosophila [1] = assay: Stimulation of innate immune response in Drosophila third-instar larvae assessed as DAP-type peptidoglycans-mediated Dpt-LacZ activation at 10 ug/ml after 12 hrs by beta-galactosidase reporter gene assay relative to control; format: functional
Procedure, shortened: (§1)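 Opened third-instar Dpt-lacZ larvae cultured whole in Schneider's medium with 20% FBS and 1% antibiotics/antimycotics, 25 °C, six larvae per condition as replicates. Compound added from DMSO together with 100 ng/mL E. coli peptidoglycan for 12 h. Each larva sonicated in phosphate buffer (60 mM Na2HPO4, 40 mM NaH2PO4, 10 mM KCl, 1 mM MgCl2) and spun 10000g, 4 °C, 10 min. Supernatant β-galactosidase normalized to total protein.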

Drosophila [2] = assay: Stimulation of innate immune response in Drosophila third-instar larvae assessed as DAP-type peptidoglycans-mediated Dpt-LacZ activation at 1 to 10 ug/ml after 12 hrs by beta-galactosidase reporter gene assay; format: functional, organism-based; procedure, shortened: as §1
[3] = Cytotoxicity against Drosophila melanogaster S2 cells assessed as reduction in cell viability at 10 ug/ml by WST8 assay; format: cell-based
Procedure, shortened: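 S2 cells kept at 25 °C in Schneider's medium with 10% FBS and 1% antibiotics/antimycotics. Viability read by colorimetric WST-8 conversion.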

Drosophila [4] = assay: Stimulation of innate immune response in Drosophila third-instar larvae assessed as DAP-type peptidoglycans-mediated Dpt-LacZ activation at 10 ug/ml after 12 hrs by beta-galactosidase reporter gene assay; format: functional, organism-based; procedure, shortened: as §1

Row | SMILES | Activity (HUVEC) | fold change (FC) (Drosophila [1]) | Activity (Drosophila [2]) | Activity [3] | Activity (Drosophila [4])
1 | COC(=O)[C@]1([C@@H]2CCC(=O)O2)CC(=O)c2c(O)cc(C)c(-c3c(C)cc(O)c4c3O[C@@](C(=O)OC)([C@@H]3CCC(=O)O3)CC4=O)c2O1 | Active | >3 | Dose-dependent effect | – | –
2 | COC(=O)CCCc1cc(=O)c2c(OC)cc(C)c(-c3c(C)cc(OC)c4c(=O)cc(CCCC(=O)OC)oc34)c2o1 | Active | – | – | Non-Toxic | Active
3 | COc1cc(C)c(-c2c(C)cc(OC)c3c(=O)cc(CCCCOC(C)=O)oc23)c2oc(CCCCOC(C)=O)cc(=O)c12 | – | – | – | Non-Toxic | Active
4 | COc1cc(C)c(-c2c(C)cc(OC)c3c(=O)cc(CCCCO)oc23)c2oc(CCCCO)cc(=O)c12 | – | – | inactive | – | –
5 | COc1ccc(-c2cc(=O)c3c(OC)cc(C)c(-c4c(C)cc(OC)c5c(=O)cc(-c6ccc(OC)cc6)oc45)c3o2)cc1 | Active | – | – | Non-Toxic | Active
